Assay results as given in ChEMBL document CHEMBL3046818, “Photosynthesis-Inhibiting efficiency of 4-chloro-2-(chlorophenylcarbamoyl)phenyl alkylcarbamates” (Bioorg Med Chem Lett, 2011).

Key:
[1] = Lipophilicity, log K of the compound; assay type: physicochemical; settings: RP-HPLC capacity factor, C18 column, methanol mobile phase
Method in brief: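 Lipophilicity measured by RP-HPLC as capacity factor k, reported as log k.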

[2] = Chemical stability of the compound in aqueous buffer solutions at acidic pH by HPLC analysis; assay type: physicochemical
[3] = Half life in aqueous buffer solutions at pH 7.4 by HPLC analysis; assay type: ADME; settings: aqueous buffer solution
[4] = molecular target: Photosystem II protein D1 (Spinacia oleracea, UniProt P69560); experiment: Inhibition of photosystem II in Spinacia oleracea (spinach) chloroplasts assessed as reduction of photosynthetic electron transport
Method in brief: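 PET in spinach chloroplasts read spectrophotometrically as DCPIP photoreduction in a chloroplast suspension at pH 7.2. Read within 2 min after adding the carbamate solution in DMSO. IC50 is the molar concentration giving a 50% decrease in activity relative to the untreated control.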

[5] = Half life in aqueous buffer solutions at pH 7 by HPLC analysis; assay type: ADME; settings: aqueous buffer solution
[6] = molecular target: Photosystem II protein D1 (Spinacia oleracea) (UniProt P69560); experiment: Inhibition of photosystem II in Spinacia oleracea (spinach) chloroplasts assessed as restoration of photosynthetic electron transport relative to control in presence of DPC; parameters: scale not given: the % may be the effect or the level left
Method in brief: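 Spinach chloroplasts were first treated with the carbamate, then given the artificial PS 2 donor 1,5-diphenylcarbazide (DPC). PET activity was then measured and expressed as % of the untreated control.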

log K [1]	Stability [2]	half-life [3]	IC50 [4]	half-life [5]	Activity [6]	SMILES
0.7859	Stable	43 h	6.3 µM	64 h	–	CCCCCCNC(=O)Oc1ccc(Cl)cc1C(=O)Nc1ccc(Cl)cc1
1.0903	Stable	43 h	–	64 h	–	CCCCCCCCCCCNC(=O)Oc1ccc(Cl)cc1C(=O)Nc1ccc(Cl)c(Cl)c1
0.7695	Stable	43 h	9.7 µM	64 h	94%	CCNC(=O)Oc1ccc(Cl)cc1C(=O)Nc1ccc(Cl)cc1
0.7837	Stable	43 h	15.4 µM	64 h	–	CCCCCCCCCNC(=O)Oc1ccc(Cl)cc1C(=O)Nc1cccc(Cl)c1
1.0894	Stable	43 h	–	64 h	–	CCCCCCCCCCNC(=O)Oc1ccc(Cl)cc1C(=O)Nc1ccc(Cl)c(Cl)c1
1.0611	Stable	–	144 µM	–	–	CCCCCCNC(=O)Oc1ccc(Cl)cc1C(=O)Nc1ccc(Cl)c(Cl)c1
1.088	Stable	43 h	506 µM	64 h	–	CCCCCCCCCNC(=O)Oc1ccc(Cl)cc1C(=O)Nc1ccc(Cl)c(Cl)c1
0.7611	Stable	43 h	13.4 µM	64 h	–	CCCCNC(=O)Oc1ccc(Cl)cc1C(=O)Nc1cccc(Cl)c1
1.0845	Stable	43 h	432 µM	64 h	–	CCCCCCCCNC(=O)Oc1ccc(Cl)cc1C(=O)Nc1ccc(Cl)c(Cl)c1
0.7942	Stable	43 h	8.4 µM	64 h	–	CCCCCCCCCCNC(=O)Oc1ccc(Cl)cc1C(=O)Nc1ccc(Cl)cc1
0.7947	Stable	43 h	10.5 µM	64 h	–	CCCCCCCCCCCNC(=O)Oc1ccc(Cl)cc1C(=O)Nc1ccc(Cl)cc1
0.7831	Stable	43 h	10.1 µM	64 h	–	CCCCCCCCNC(=O)Oc1ccc(Cl)cc1C(=O)Nc1cccc(Cl)c1
0.7838	Stable	43 h	6.3 µM	64 h	–	CCCCCNC(=O)Oc1ccc(Cl)cc1C(=O)Nc1ccc(Cl)cc1
0.7772	Stable	43 h	4.9 µM	64 h	94%	CCCCCCCNC(=O)Oc1ccc(Cl)cc1C(=O)Nc1cccc(Cl)c1
0.7873	Stable	43 h	15.8 µM	64 h	–	CCCCCCCCCCNC(=O)Oc1ccc(Cl)cc1C(=O)Nc1cccc(Cl)c1
0.7899	Stable	43 h	7.4 µM	64 h	–	CCCCCCCCNC(=O)Oc1ccc(Cl)cc1C(=O)Nc1ccc(Cl)cc1
0.7872	Stable	43 h	7.1 µM	64 h	–	CCCCCCCNC(=O)Oc1ccc(Cl)cc1C(=O)Nc1ccc(Cl)cc1
1.0601	Stable	43 h	99.2 µM	64 h	–	CCCCCNC(=O)Oc1ccc(Cl)cc1C(=O)Nc1ccc(Cl)c(Cl)c1
1.0667	Stable	43 h	169 µM	64 h	–	CCCCCCCNC(=O)Oc1ccc(Cl)cc1C(=O)Nc1ccc(Cl)c(Cl)c1
0.7523	Stable	43 h	15.6 µM	64 h	–	CCNC(=O)Oc1ccc(Cl)cc1C(=O)Nc1cccc(Cl)c1
0.7732	Stable	43 h	5.4 µM	64 h	–	CCCCCNC(=O)Oc1ccc(Cl)cc1C(=O)Nc1cccc(Cl)c1
0.7758	Stable	43 h	5.3 µM	64 h	–	CCCCCCNC(=O)Oc1ccc(Cl)cc1C(=O)Nc1cccc(Cl)c1
0.7919	Stable	43 h	8 µM	64 h	–	CCCCCCCCCNC(=O)Oc1ccc(Cl)cc1C(=O)Nc1ccc(Cl)cc1
0.7902	Stable	43 h	18.3 µM	64 h	–	CCCCCCCCCCCNC(=O)Oc1ccc(Cl)cc1C(=O)Nc1cccc(Cl)c1
1.0234	Stable	43 h	82.3 µM	64 h	–	CCNC(=O)Oc1ccc(Cl)cc1C(=O)Nc1ccc(Cl)c(Cl)c1
0.47	–	–	1.9 µM	–	–	CN(C)C(=O)Nc1ccc(Cl)c(Cl)c1 [DCMU]
